Data: ChEMBL document CHEMBL5058577, “EUbOPEN Chemogenomics Library 2 (Multiplex)” (2022)

Tested on: HEK-293T
Experiment: Multiplex assay against HEK293T
Assay type: toxicity, cell-based
Settings: human
Method in brief: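 Cells stained live at seeding with Hoechst33342, BioTracker Green Microtubule Cytoskeleton Dye, MitoTracker Red and Annexin V Alexa Fluor 680 were imaged on a CQ1 microscope at 37°C and 5% CO2 after compound addition. Their classification by CellPathfinder machine-learning gating ran from Hoechst high-intensity objects versus normal cells, to healthy, pyknosed or fragmented nuclei among normal cells, to mitotic or apoptotic among pyknosed cells. Tubulin, mitochondrial-mass and membrane-permeability phenotypes are per cents of healthy-nucleus cells.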

[1] = 12 h, 1 µM, compound concentration 1 uM, replicate 1
[2] = 12 h, 1 µM, compound concentration 1 uM, replicate 2
[3] = 12 h, 10 µM, compound concentration 10 uM, replicate 1
[4] = 12 h, 10 µM, compound concentration 10 uM, replicate 2
[5] = 24 h, 1 µM, compound concentration 1 uM, replicate 1
[6] = 24 h, 1 µM, compound concentration 1 uM, replicate 2
[7] = 24 h, 10 µM, compound concentration 10 uM, replicate 1
[8] = 24 h, 10 µM, compound concentration 10 uM, replicate 2
[9] = 48 h, 1 µM, compound concentration 1 uM, replicate 1
[10] = 48 h, 1 µM, compound concentration 1 uM, replicate 2
[11] = 48 h, 10 µM, compound concentration 10 uM, replicate 1
[12] = 48 h, 10 µM, compound concentration 10 uM, replicate 2

Cl.N=C(N)NC(=O)Cc1c(Cl)cccc1Cl [GUANFACINE HYDROCHLORIDE]
Population Apoptotic (%) [1]: 29% | Population Fragmented Nuclei (%) [1]: 3% | Population Healthy Nuclei (%) [1]: 84% | Population Hoechst High Intensity Objects (%) [1]: 7% | Population Membrane Permeable-Phenotype (%) [1]: 0% | Population Mitochondria Different-Phenotype (%) [1]: 46% | Population Mitotic Cells (%) [1]: 70% | Population Normal (%) [1]: 92% | Population Pyknosed Nuclei (%) [1]: 11% | Population Tubulin-Different-Phenotype (%) [1]: 31% | Total Cell Count [1]: 384 | Population Apoptotic (%) [2]: 47% | Population Fragmented Nuclei (%) [2]: 5% | Population Healthy Nuclei (%) [2]: 76% | Population Hoechst High Intensity Objects (%) [2]: 12% | Population Mitochondria Different-Phenotype (%) [2]: 67% | Population Mitotic Cells (%) [2]: 52% | Population Normal (%) [2]: 87% | Population Pyknosed Nuclei (%) [2]: 17% | Total Cell Count [2]: 289 | Population Apoptotic (%) [3]: 52% | Population Fragmented Nuclei (%) [3]: 12% | Population Healthy Nuclei (%) [3]: 67% | Population Hoechst High Intensity Objects (%) [3]: 7% | Population Membrane Permeable-Phenotype (%) [3]: 0% | Population Mitochondria Different-Phenotype (%) [3]: 61% | Population Mitotic Cells (%) [3]: 47% | Population Normal (%) [3]: 92% | Population Pyknosed Nuclei (%) [3]: 20% | Population Tubulin-Different-Phenotype (%) [3]: 43% | Total Cell Count [3]: 296 | Population Apoptotic (%) [4]: 34% | Population Fragmented Nuclei (%) [4]: 8% | Population Healthy Nuclei (%) [4]: 77% | Population Hoechst High Intensity Objects (%) [4]: 10% | Population Mitochondria Different-Phenotype (%) [4]: 69% | Population Mitotic Cells (%) [4]: 65% | Population Normal (%) [4]: 89% | Population Pyknosed Nuclei (%) [4]: 14% | Population Tubulin-Different-Phenotype (%) [4]: 38% | Total Cell Count [4]: 365 | Population Apoptotic (%) [5]: 36% | Population Fragmented Nuclei (%) [5]: 8% | Population Healthy Nuclei (%) [5]: 80% | Population Hoechst High Intensity Objects (%) [5]: 4% | Population Membrane Permeable-Phenotype (%) [5]: 0% | Population Mitochondria Different-Phenotype (%) [5]: 27% | Population Mitotic Cells (%) [5]: 63% | Population Normal (%) [5]: 95% | Population Pyknosed Nuclei (%) [5]: 11% | Population Tubulin-Different-Phenotype (%) [5]: 21% | Total Cell Count [5]: 493 | Population Apoptotic (%) [6]: 50% | Population Fragmented Nuclei (%) [6]: 4% | Population Healthy Nuclei (%) [6]: 83% | Population Hoechst High Intensity Objects (%) [6]: 10% | Population Mitochondria Different-Phenotype (%) [6]: 42% | Population Mitotic Cells (%) [6]: 50% | Population Normal (%) [6]: 89% | Population Tubulin-Different-Phenotype (%) [6]: 19% | Total Cell Count [6]: 344 | Population Apoptotic (%) [7]: 46% | Population Fragmented Nuclei (%) [7]: 11% | Population Healthy Nuclei (%) [7]: 75% | Population Hoechst High Intensity Objects (%) [7]: 7% | Population Membrane Permeable-Phenotype (%) [7]: 0% | Population Mitochondria Different-Phenotype (%) [7]: 48% | Population Mitotic Cells (%) [7]: 53% | Population Normal (%) [7]: 92% | Population Pyknosed Nuclei (%) [7]: 12% | Population Tubulin-Different-Phenotype (%) [7]: 39% | Total Cell Count [7]: 343 | Population Apoptotic (%) [8]: 36% | Population Fragmented Nuclei (%) [8]: 6% | Population Healthy Nuclei (%) [8]: 83% | Population Hoechst High Intensity Objects (%) [8]: 9% | Population Mitochondria Different-Phenotype (%) [8]: 50% | Population Mitotic Cells (%) [8]: 63% | Population Normal (%) [8]: 90% | Population Pyknosed Nuclei (%) [8]: 10% | Population Tubulin-Different-Phenotype (%) [8]: 27% | Total Cell Count [8]: 454 | Population Apoptotic (%) [9]: 15% | Population Fragmented Nuclei (%) [9]: 15% | Population Healthy Nuclei (%) [9]: 78% | Population Hoechst High Intensity Objects (%) [9]: 2% | Population Membrane Permeable-Phenotype (%) [9]: 1% | Population Mitochondria Different-Phenotype (%) [9]: 22% | Population Mitotic Cells (%) [9]: 84% | Population Normal (%) [9]: 97% | Population Pyknosed Nuclei (%) [9]: 6% | Population Tubulin-Different-Phenotype (%) [9]: 21% | Total Cell Count [9]: 680 | Population Apoptotic (%) [10]: 34% | Population Fragmented Nuclei (%) [10]: 10% | Population Healthy Nuclei (%) [10]: 79% | Population Hoechst High Intensity Objects (%) [10]: 7% | Population Membrane Permeable-Phenotype (%) [10]: 0% | Population Mitochondria Different-Phenotype (%) [10]: 32% | Population Mitotic Cells (%) [10]: 65% | Population Normal (%) [10]: 92% | Population Pyknosed Nuclei (%) [10]: 9% | Population Tubulin-Different-Phenotype (%) [10]: 14% | Total Cell Count [10]: 560 | Population Apoptotic (%) [11]: 47% | Population Fragmented Nuclei (%) [11]: 17% | Population Healthy Nuclei (%) [11]: 73% | Population Hoechst High Intensity Objects (%) [11]: 6% | Population Membrane Permeable-Phenotype (%) [11]: 0% | Population Mitochondria Different-Phenotype (%) [11]: 31% | Population Mitotic Cells (%) [11]: 52% | Population Normal (%) [11]: 93% | Population Pyknosed Nuclei (%) [11]: 9% | Population Tubulin-Different-Phenotype (%) [11]: 14% | Total Cell Count [11]: 421 | Population Apoptotic (%) [12]: 50% | Population Fragmented Nuclei (%) [12]: 12% | Population Healthy Nuclei (%) [12]: 80% | Population Hoechst High Intensity Objects (%) [12]: 10% | Population Mitochondria Different-Phenotype (%) [12]: 33% | Population Mitotic Cells (%) [12]: 50% | Population Normal (%) [12]: 89% | Population Pyknosed Nuclei (%) [12]: 6% | Population Tubulin-Different-Phenotype (%) [12]: 20% | Total Cell Count [12]: 612
